Source: PMC10962727 (PNAS Nexus, 2024)

Key:
[1] = target: T1, MST1 (Homo sapiens, UniProt Q13043); conditions: high-throughput MST1 inhibition screen ref 16, 17; cited from earlier work
T1 sequence (Q13043 1-487): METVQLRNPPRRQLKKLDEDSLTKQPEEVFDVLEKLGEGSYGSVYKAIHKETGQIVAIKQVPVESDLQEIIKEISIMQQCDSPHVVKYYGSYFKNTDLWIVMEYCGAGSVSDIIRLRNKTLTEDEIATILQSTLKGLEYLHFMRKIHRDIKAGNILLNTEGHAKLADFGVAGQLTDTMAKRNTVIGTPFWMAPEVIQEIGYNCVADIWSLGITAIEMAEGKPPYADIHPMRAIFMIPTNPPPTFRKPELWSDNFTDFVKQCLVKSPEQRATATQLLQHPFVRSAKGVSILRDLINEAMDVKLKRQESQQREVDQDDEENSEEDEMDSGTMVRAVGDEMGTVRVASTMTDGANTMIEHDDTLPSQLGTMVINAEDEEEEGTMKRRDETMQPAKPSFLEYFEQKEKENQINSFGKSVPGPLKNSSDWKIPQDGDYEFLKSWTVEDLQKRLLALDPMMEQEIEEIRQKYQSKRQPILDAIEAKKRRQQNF

[2] = Pharmacokinetics in mice; format: in vivo; conditions: female, CD1, mouse, plasma, po, 20 mg/kg
In short: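 Female CD1 mice and male beagle dogs received test compound orally in 0.5% methylcellulose:0.5% Tween-80 or intravenously in saline, both at 5 mL/kg. After oral dosing, plasma concentrations were measured at 30 min, 1 h, 3 h, 8 h and 24 h.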

[3] = target: T1, MST1; assay: MST1 inhibition; format: biochemical; conditions: vs neratinib
[4] = target: EGFR (Homo sapiens, UniProt P00533); assay: EGFR inhibition; format: biochemical
EGFR, sequence (P00533 25-1210): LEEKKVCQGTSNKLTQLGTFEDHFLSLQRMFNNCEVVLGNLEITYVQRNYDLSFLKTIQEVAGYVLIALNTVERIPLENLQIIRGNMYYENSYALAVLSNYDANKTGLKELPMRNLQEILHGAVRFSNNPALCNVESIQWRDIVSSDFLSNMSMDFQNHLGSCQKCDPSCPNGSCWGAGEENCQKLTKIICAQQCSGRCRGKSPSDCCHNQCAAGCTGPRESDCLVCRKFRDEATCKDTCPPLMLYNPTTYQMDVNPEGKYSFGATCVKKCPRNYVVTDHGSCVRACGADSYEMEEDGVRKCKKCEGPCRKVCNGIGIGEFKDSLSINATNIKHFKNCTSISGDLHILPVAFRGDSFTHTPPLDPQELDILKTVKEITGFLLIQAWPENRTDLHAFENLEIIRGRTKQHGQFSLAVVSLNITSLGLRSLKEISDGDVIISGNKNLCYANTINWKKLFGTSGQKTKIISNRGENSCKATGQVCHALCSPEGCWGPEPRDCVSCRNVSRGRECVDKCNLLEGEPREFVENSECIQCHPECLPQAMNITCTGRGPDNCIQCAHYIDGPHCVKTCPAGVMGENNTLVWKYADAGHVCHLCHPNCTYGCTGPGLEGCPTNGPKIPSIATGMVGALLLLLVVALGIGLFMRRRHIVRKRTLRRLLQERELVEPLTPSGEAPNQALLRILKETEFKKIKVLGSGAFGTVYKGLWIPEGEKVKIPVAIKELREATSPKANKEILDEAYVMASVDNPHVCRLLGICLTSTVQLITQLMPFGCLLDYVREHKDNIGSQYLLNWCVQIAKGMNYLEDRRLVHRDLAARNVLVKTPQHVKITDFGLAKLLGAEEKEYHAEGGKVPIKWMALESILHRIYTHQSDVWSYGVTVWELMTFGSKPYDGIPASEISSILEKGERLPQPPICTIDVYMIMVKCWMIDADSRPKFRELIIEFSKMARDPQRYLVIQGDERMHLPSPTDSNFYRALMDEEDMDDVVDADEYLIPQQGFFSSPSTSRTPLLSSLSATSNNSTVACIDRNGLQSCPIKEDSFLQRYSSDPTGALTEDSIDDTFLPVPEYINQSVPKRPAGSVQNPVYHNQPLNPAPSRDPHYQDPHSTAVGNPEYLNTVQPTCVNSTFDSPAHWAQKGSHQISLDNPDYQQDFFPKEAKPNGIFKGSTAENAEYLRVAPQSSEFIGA

[5] = test system: MST1/2; conditions: cited from earlier work

CCOc1cc2ncc(C#N)c(Nc3ccc(OCc4ccccn4)c(Cl)c3)c2cc1NC(=O)/C=C/CN(C)C [Neratinib]
MST1 inhibitory activity (in words) [1]: high MST1 inhibitory activity
AUC(0-t) [2]: 3120 ng·h/mL
Cmax [2]: 342 ± 152 ng/mL
MRT [2]: 5.4 ± 1.3 h
Tmax [2]: 4 ± 3 h

CCOc1cc2ncc(C#N)c(Nc3ccc(OCc4ccccn4)c(Cl)c3)c2cc1NC(=O)CCCN(C)C [mBNB885]
MST1 activity (in words) [3]: preserved MST1 activity
fold reduction in potency toward EGFR / EGFR inhibition ([4]; compared with preceding/parent compound): 5 fold
IC50 ([4]; read-out: EGFR IC50): 1.42 nM

XMU-MP-1
MST1/2 inhibition (in words) [5]: selective MST1/2 inhibition
